Shown are actives, neighbours in structure and some others; about 3.3% of the full set was active somewhere.
SENP8 block-1 – inhibitors of human SENP8 protease. Q96LD8. recombinant SENP8, Nedd8 substrate fluorescence. inhibition, % at 20 µM. 360,000 tested, 0.64% active. AID 602440; in the data active = inhibition mostly above about 40%, no sharp cut-off; inactive = mostly below about 27%
Target sequence (Q96LD8 whole entry, looked up): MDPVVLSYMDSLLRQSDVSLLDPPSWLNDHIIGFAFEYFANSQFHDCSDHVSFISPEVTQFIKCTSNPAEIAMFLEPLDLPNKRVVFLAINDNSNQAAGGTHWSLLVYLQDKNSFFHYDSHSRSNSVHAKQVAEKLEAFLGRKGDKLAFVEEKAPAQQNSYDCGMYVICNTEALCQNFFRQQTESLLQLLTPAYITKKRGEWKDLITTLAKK
SENP7 block – inhibitors of human SENP7 protease. recombinant SENP7, Z-RLRGG-aminoluciferin luminescence, 40 min. inhibition, % at 5 µM. Q9BQF6. 330,000 tested, 1.5% active. AID 434973;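 active = inhibition above about 50% at the single test dose, limit read from the data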
NRP1-CendR mod – NRP-1/CendR interaction modulation; 360,000 tested, 0.85% active; FAM-RPARPAR peptide binding to NRP-1, fluorescence polarization; inhibition, % at 25 µM;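 active = inhibition or corrected inhibition above about 18%, plus a signal ratio from 0.5 to 1.5, limit read from the data, passing the limit was not always enough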
SENP8 block-2 – blocks the human protease SENP8; purified SENP8, Z-RLRGG-aminoluciferin cleavage, luminescence; inhibition, % at 10 µM; 330,000 tested, 1.2% active; in the data active = inhibition above about 50%
SENP1 FRET inh – SENP1 (human) catalytic domain inhibition | Q9P0U3 | recombinant SENP1 catalytic domain, CyPet-SUMO1-YPet FRET cleavage | inhibition, % at 10 µM | 360,000 tested, 0.21% active | AID 624204;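 active = inhibition at least 30% at 10 µM, raw YFP signal under a set limit, fluorescence ratio 0.5 to 1.5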
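system = hSENP1 catalytic domain, recombinant | reagent = SFCypet-SUMO1-SFYpet substrate at 25 nM | doses = one dose per compound, 10 µM, 0.5% DMSO | incubation = enzyme reaction for 50 min at room temperature, dark | measured by = FRET, CFP and YFP emission | controls = no-enzyme low, enzyme-DMSO high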
SENP6 block – blocks the human protease SENP6; 330,000 tested, 1.8% active; inhibition, % at 10 µM; Recombinant SENP6 catalytic domain, aminoluciferin luminescence; Q9GZR1;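 active = inhibition above about 50% at the single tested dose, limit read from the data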
Target sequence (Q9GZR1 628-1112 limits assumed): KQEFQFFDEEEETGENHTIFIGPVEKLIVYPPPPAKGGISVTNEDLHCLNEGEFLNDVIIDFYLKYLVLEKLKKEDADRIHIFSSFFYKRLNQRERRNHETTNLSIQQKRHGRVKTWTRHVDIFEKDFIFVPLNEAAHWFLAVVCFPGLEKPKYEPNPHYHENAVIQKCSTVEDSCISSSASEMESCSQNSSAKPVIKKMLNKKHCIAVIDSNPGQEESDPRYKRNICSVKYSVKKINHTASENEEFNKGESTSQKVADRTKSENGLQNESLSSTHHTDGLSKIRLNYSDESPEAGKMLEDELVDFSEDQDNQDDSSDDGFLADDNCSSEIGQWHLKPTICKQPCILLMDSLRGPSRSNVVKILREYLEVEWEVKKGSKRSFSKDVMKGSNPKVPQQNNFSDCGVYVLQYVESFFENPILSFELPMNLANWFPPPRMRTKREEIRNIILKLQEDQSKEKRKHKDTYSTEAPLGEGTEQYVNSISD
SENP8 conf – confirmation of human SENP8 protease inhibitors; shares compounds with SENP7 block; Recombinant SENP8, Z-RLRGG-aminoluciferin luminescence, 60 min; inhibition, % at 12.5 µM; 6,200 tested, 40% active;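 active = mean inhibition across replicates above about 50%, limit read from the data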
SENP6 confirm – confirmation of human SENP6 protease inhibitors; shares compounds with SENP7 block; recombinant SENP6, Z-RLRGG-aminoluciferin luminescence; inhibition, % at 12.5 µM; 6,200 tested, 58% active
SENP7 conf – human SENP7 inhibition, confirmed; shares compounds with SENP7 block; recombinant SENP7, Z-RLRGG-aminoluciferin luminescence, 40 min; inhibition, % at 12.5 µM; 6,200 tested, 69% active; AID 488917
Casp3 select – inhibits human caspase-3 in SENP selectivity test. shares compounds with SENP7 block. purified caspase-3, Z-DEVD-aminoluciferin luminescence, 60 min. inhibition, % at 12.5 µM. 6,200 tested, 60% active. AID 488918;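 active = mean inhibition above about 50%, limit read from the data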
Luc interf – luminescence interference (SENP counter-screen); inhibition, % at 12.5 µM; shares compounds with SENP7 block; Pre-incubated SENP8/Z-RLRGG-aminoluciferin, luciferase luminescence interference; 6,200 tested, 39% active;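 active = mean inhibition above about 50% when retested at one dose, limit read from the data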
A number is an active result; i = inactive; nt = not tested or not shown.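 Rule for the calls, unless noted: active = mean inhibition above about 50% in the one-dose retest (limit read from the data); inactive = the rest.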

SMILES | SENP8 block-1 | SENP7 block | NRP1-CendR mod | SENP8 block-2 | SENP1 FRET inh | SENP6 block | SENP8 conf | SENP6 confirm | SENP7 conf | Casp3 select | Luc interf
COC(=O)C[C@@H]1CC[C@H](NS(=O)(=O)c2ccccc2F)[C@@H](CO)O1 | i | nt | i | nt | i | nt | nt | nt | nt | nt | nt
COC(=O)c1cc2c(-c3ccccc3)c(C)c3ccccn3c-2c1C(=O)OC | i | i | i | i | i | i | nt | nt | nt | nt | nt
N#Cc1ccc(C(=O)Nc2nc3ccccc3[nH]2)cc1 | i | 73.4 | i | 50.3 | i | 69.0 | i | i | 70.6 | 68.5 | i
Cc1ccc2nc3n(c(=O)c2c1)-c1ccccc1C(=O)NC3Cc1ccc(O)cc1 (configuration not stated) | nt | i | nt | i | nt | i | nt | nt | nt | nt | nt
O=S1(=O)CC(N2CCN(CCO)CC2)CN1Cc1cn(Cc2ccccc2C(F)(F)F)nn1 (configuration not stated) | i | nt | i | nt | i | nt | nt | nt | nt | nt | nt
O=C(/C=C/c1ccccc1)Nc1sc2c(c1C(=O)O)CCC2 | i | i | i | 69 | i | i | i | 74 | 90 | 73 | 81
COc1cccc(C(=O)Nc2nnc(-c3cccs3)s2)c1 | i | 52.9 | i | i | i | 53.2 | i | i | i | i | i
O=C(/C=C/c1ccco1)Nc1sc2c(c1C(=O)O)CCC2 | i | i | i | 84 | i | 92 | 91 | 90 | 99 | 94 | 92
CC(=O)Nc1ccc(/C=C/c2noc(-c3ccccc3O)n2)cc1 | i | 59 | i | i | i | i | i | i | i | i | i
C[C@@H]1CN([C@H](C)CO)C(=O)CCCn2nncc2CO[C@H]1CN(C)Cc1ccc2c(c1)OCCO2 | i | nt | i | nt | i | nt | nt | nt | nt | nt | nt
CC(C)C(=O)Nc1ccc(-c2nnc(-c3ccccc3)o2)cc1 | i | 75.5 | i | 58.1 | i | 61.3 | i | i | i | i | i
CCNC(=O)C1CCCN(C(=O)c2ccccc2F)CC1 (configuration not stated) | i | nt | i | nt | i | nt | nt | nt | nt | nt | nt
COCCNc1nc(NCCCN2CCCC2=O)c2sccc2n1 | i | nt | i | nt | i | nt | nt | nt | nt | nt | nt
Cc1ccc2oc(-c3cccc(N)c3)nc2c1 | i | 98 | i | 94 | i | 97 | i | 97 | 102 | 94 | 58
O=C(CCN1C(=O)CC1c1ccco1)N1CCOCC1 (configuration not stated) | i | nt | i | nt | i | nt | nt | nt | nt | nt | nt
CCc1nc2ccc(C(=O)Nc3cccc(NS(C)(=O)=O)c3)cn2c1N(CC)CCOC | i | nt | i | nt | i | nt | nt | nt | nt | nt | nt
O=C(/C=C/c1ccccc1)Nc1cccc(C(=O)NC2CC2)c1 | i | nt | i | nt | i | nt | nt | nt | nt | nt | nt
CN1CCN(c2nc3cc(N4CCOCC4)ccc3s2)CC1 | i | nt | i | nt | i | nt | nt | nt | nt | nt | nt
Cc1nn(C(C)C(=O)NCCc2ccccc2)c(=O)c2cc3occc3n12 (configuration not stated) | i | i | i | i | i | i | nt | nt | nt | nt | nt
CC(=O)NC(c1cccc(F)c1)c1nc(-c2cnc3ccccc3c2)cs1 (configuration not stated) | i | nt | i | nt | i | nt | nt | nt | nt | nt | nt
COc1ccc(/C=N/NC(=O)c2cccnc2)cc1CSc1nc2ccccc2s1 | i | i | i | i | i | i | nt | nt | nt | nt | nt
O=C(O)c1cccc(NC(=S)NC(=O)c2cccc(OCc3ccccc3)c2)c1 | i | i | i | i | i | 56 | 71 | 61 | 76 | i | 63
CCSc1nsc(NC(=O)Nc2ccc(F)cc2F)n1 | i | i | i | i | i | 52 | i | i | 65 | i | i
Cc1ccc2c(c1)sc(=NC(=O)c1cccs1)n2C | i | 99.6 | i | 95.4 | i | 92.8 | i | 75.4 | 99.4 | 95.0 | i
O=C(Nc1ccc(O)cc1)C1CCCO1 (configuration not stated) | i | 60 | i | i | i | i | i | i | i | i | i
SMILES | SENP8 block-1 | SENP7 block | NRP1-CendR mod | SENP8 block-2 | SENP1 FRET inh | SENP6 block | SENP8 conf | SENP6 confirm | SENP7 conf | Casp3 select | Luc interf
Cc1ccnc(N/C=C/C(=O)c2ccc(Br)cc2)c1 | i | 96 | i | 87 | i | 88 | i | i | 60 | 54 | i
COc1cccc(CNC(=O)[C@@H]2CCCN2C(=O)[C@@H]2CCCN2C(=O)c2ccc(Cl)cc2)c1 | i | nt | i | nt | i | nt | nt | nt | nt | nt | nt
CNC(=O)Nc1ccc(C2SCCS2)cc1 | i | i | i | i | i | i | nt | nt | nt | nt | nt
COc1ccc(CN2C[C@@H](CO)O[C@@H](n3cnc4c(N(C)C)ncnc43)C2)cc1 | i | nt | i | nt | i | nt | nt | nt | nt | nt | nt
COC(=O)c1c(N)sc(C(=O)NCCc2ccccc2)c1C | i | 89 | i | 75 | i | 88 | 85 | 82 | 95 | 89 | 85
O=C(NCc1ccncc1)[C@@H]1CCCN1C(=O)[C@H]1CCCN1 | i | nt | i | nt | i | nt | nt | nt | nt | nt | nt
O=C1c2ccccc2C(=O)C1c1ccncc1 | 40.6 | 57.8 | i | 64.0 | i | 80.5 | 75.6 | 71.1 | 92.4 | 91.0 | 79.4
NC(=O)c1ccc(NC(=O)c2cccc(Oc3ccccc3)c2)cc1 | i | 68 | i | i | i | i | i | i | i | i | i
Brc1ccccc1-c1nc2c3ccccc3ncn2n1 | i | i | i | 77 | i | 91 | i | i | 68 | i | 56
COC(=O)c1ccc(NC(=O)Nc2ccc(F)cc2F)cc1 | i | 88 | i | 64 | i | 81 | i | i | 77 | 72 | i
CC(C)COC(=O)N(C)C[C@H]1OCc2cnnn2CCCC(=O)N([C@H](C)CO)C[C@@H]1C | i | nt | i | nt | i | nt | nt | nt | nt | nt | nt
COc1cccc2oc3cc(C#CC4(O)CCCCC4)ccc3c(=O)c12 | i | 84.1 | i | 83.9 | i | 80.9 | 89.1 | 89.4 | 97.4 | 71.9 | 54.7
CCN1CCN(C2=C(NS(=O)(=O)c3ccc(Br)cc3)C(=O)c3ccccc3C2=O)CC1 | i | i | i | i | i | 64 | i | i | i | i | i
Nc1c(-c2ccc(Cl)cc2)cnn1-c1ccccc1 | i | 93 | i | 84 | i | 87 | 77 | 77 | 94 | 84 | i
O=C(CCCOc1ccccc1)N1CCCCC1 | i | i | i | i | i | 55.0 | i | i | 69.4 | 78.7 | i
Cc1cc(C(=O)NC(=S)Nc2cccc(NC(=O)C(C)C)c2)ccc1[N+](=O)[O-] | i | 77.2 | i | 56.0 | i | 71.1 | i | 60.8 | 95.4 | 77.5 | 51.3
CCCOc1cccc(C(=O)NC(=S)Nc2ccccc2)c1 | i | i | i | i | i | i | nt | nt | nt | nt | nt
N#Cc1ccccc1Sc1ccccc1C(=O)Nc1ccc(Br)cc1 | i | i | i | i | i | i | nt | nt | nt | nt | nt
Clc1ccc(Nc2nc(-c3ccncc3)cs2)cc1 | i | i | i | i | i | i | nt | nt | nt | nt | nt

Screening results from PubChem BioAssay.
